{"source": "ChEMBL document CHEMBL4513216", "about": "“Probing the Open Global Health Chemical Diversity Library for Multistage-Active Starting Points for Next-Generation Antimalarials” (ACS Infect Dis, 2020)", "test": "Toxicity liver stage against HepG2, at 10uM", "format": "cell-based", "set-up": "test concentration 10 uM, cell line HepG2-A16-CD81EGFP", "settings": "human, HepG2-A16-CD81EGFP cells; read-out: INHIBITION", "outline": "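Uninfected HepG2-A16-CD81EGFP cells, 3 × 10^3 per well, 1536-well, plated on prespotted compound at 10 μM final, parasite-free screening media added to match infected plates; puromycin 10 μM positive, DMSO 0.5% negative; run in parallel with 48 h PbLuc assay at 37 °C, 5% CO2; viability by CellTiter-Glo luminescence, normalized to controls.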"}
{"smiles": "Cc1ccc(C)c2c(C)c(C(=O)NCCC(=O)N3CCOCC3)oc12", "values": [{"measurement": "cytotoxicity at 10 µM", "result": 1.04, "unit": "%"}]}
{"smiles": "CC(C)N(C)CCNC(=O)NCc1ccccc1-n1cccn1", "values": [{"measurement": "cytotoxicity at 10 µM", "result": -7.57, "unit": "%"}]}
{"smiles": "CC(C)c1noc(CS(=O)(=O)CC(=O)NCc2ccccc2)n1", "values": [{"measurement": "cytotoxicity at 10 µM", "result": -10.5, "unit": "%"}]}
{"smiles": "O=C1CN(Cc2nnc(-c3ccc(Br)o3)o2)CCN1", "values": [{"measurement": "cytotoxicity at 10 µM", "result": 13.5, "unit": "%"}]}
{"smiles": "CC(C)NC(=O)c1ccc2nnc(C3CCN(S(C)(=O)=O)C3)n2c1", "note": "(stereo not given)", "values": [{"measurement": "cytotoxicity at 10 µM", "result": 3.5, "unit": "%"}]}
{"smiles": "Cc1ccc(C(=O)N2C[C@@H](OCc3cccnc3)[C@H]3OCCC[C@H]32)o1", "values": [{"measurement": "cytotoxicity at 10 µM", "result": 4.74, "unit": "%"}]}
{"smiles": "O=S1(=O)C[C@@H]2[C@H](C1)N(Cc1ncc[nH]1)CCN2C/C=C/c1ccccc1", "values": [{"measurement": "cytotoxicity at 10 µM", "result": 11.2, "unit": "%"}]}
{"smiles": "CCc1cc(NCCN2CCNC2=O)n2nc(C)c(C)c2n1", "values": [{"measurement": "cytotoxicity at 10 µM", "result": -5.81, "unit": "%"}]}
{"smiles": "CCc1nc(C)c(C(=O)N(C)Cc2cnc3ccccn23)o1", "values": [{"measurement": "cytotoxicity at 10 µM", "result": -1.94, "unit": "%"}]}
{"smiles": "Cc1cc(C)n(Cc2cc(C(=O)N3CCCC3c3nccs3)n[nH]2)n1", "note": "(stereo not given)", "values": [{"measurement": "cytotoxicity at 10 µM", "result": -5.08, "unit": "%"}]}
{"smiles": "O=C1NCCN(Cc2ccoc2)C1CC(=O)N1CCc2sccc2C1", "note": "(stereo not given)", "values": [{"measurement": "cytotoxicity at 10 µM", "result": -3.45, "unit": "%"}]}
{"smiles": "Cc1ncsc1CCN(C)Cc1cc2n(n1)CCN(Cc1ncc[nH]1)C2", "values": [{"measurement": "cytotoxicity at 10 µM", "result": -22.2, "unit": "%"}]}
{"smiles": "Cc1cccc(=O)n1CCCNc1nc(N(C)C)nc2c1CCNC2", "values": [{"measurement": "cytotoxicity at 10 µM", "result": -0.545, "unit": "%"}]}
{"smiles": "CCC(=O)Nc1ccc(OCC(=O)N(C)C(C)c2ccon2)cc1", "note": "(stereo not given)", "values": [{"measurement": "cytotoxicity at 10 µM", "result": 5.22, "unit": "%"}]}
{"smiles": "CN(CCCc1cnn(C)c1)C(=O)Nc1cccc(C#N)c1", "values": [{"measurement": "cytotoxicity at 10 µM", "result": -0.828, "unit": "%"}]}
{"smiles": "CNc1ncc(CN(C)C(=O)CCc2cc3n(n2)CCCNC3)cn1", "values": [{"measurement": "cytotoxicity at 10 µM", "result": -13.5, "unit": "%"}]}
{"smiles": "CC(C)[C@H]1CN(c2ccncc2)C[C@@H]1NC(=O)C1(C#N)CCOCC1", "values": [{"measurement": "cytotoxicity at 10 µM", "result": -9.21, "unit": "%"}]}
{"smiles": "COC(=O)c1cc(OCC2CCC2)cc(C(=O)N[C@H]2CCCC[C@@H]2O)c1", "values": [{"measurement": "cytotoxicity at 10 µM", "result": -2.94, "unit": "%"}]}
{"smiles": "CC(C)(C)c1ncc(C(=O)N2CCC(N3CCSCC3)CC2)c(O)n1", "values": [{"measurement": "cytotoxicity at 10 µM", "result": 0.382, "unit": "%"}]}
{"smiles": "CN1CCC(N2CCCC(C(=O)N3Cc4ccccc4C3)C2)CC1", "note": "(stereo not given)", "values": [{"measurement": "cytotoxicity at 10 µM", "result": 5.19, "unit": "%"}]}
{"smiles": "Cc1[nH]c(=O)[nH]c(=O)c1CC(=O)N1CCC(Oc2ccc(F)cc2)CC1", "values": [{"measurement": "cytotoxicity at 10 µM", "result": 4.42, "unit": "%"}]}
{"smiles": "CC(=O)NCc1cc2n(n1)CCN(Cc1cccc(Cl)c1F)C2", "values": [{"measurement": "cytotoxicity at 10 µM", "result": 7.65, "unit": "%"}]}
{"smiles": "CCNC(=O)N1CCC(Cc2cccc(C(N)=O)c2)C1", "note": "(stereo not given)", "values": [{"measurement": "cytotoxicity at 10 µM", "result": 2.92, "unit": "%"}]}
{"smiles": "COCC1CCN(S(=O)(=O)c2ccc(C(=O)NCC(F)F)cc2)C1", "note": "(stereo not given)", "values": [{"measurement": "cytotoxicity at 10 µM", "result": 6.95, "unit": "%"}]}
{"smiles": "c1cc(-c2cn[nH]c2)ccc1CN1CCCCC1", "values": [{"measurement": "cytotoxicity at 10 µM", "result": 1.58, "unit": "%"}]}
{"smiles": "CC(O)C(=O)N1CCC(c2nccn2Cc2cscn2)CC1", "note": "(stereo not given)", "values": [{"measurement": "cytotoxicity at 10 µM", "result": 0.557, "unit": "%"}]}
{"smiles": "CCC1CN(C(=O)c2cccc(O)c2)CCC(=O)N1Cc1ccccc1", "note": "(stereo not given)", "values": [{"measurement": "cytotoxicity at 10 µM", "result": 6.78, "unit": "%"}]}
{"smiles": "Cc1ccc2c(c1)c(CNC(C)Cn1nc(C)cc1C)nn2C", "note": "(stereo not given)", "values": [{"measurement": "cytotoxicity at 10 µM", "result": -10.5, "unit": "%"}]}
{"smiles": "COC1CCN(C(=O)Cn2cccc(C(F)(F)F)c2=O)C1", "note": "(stereo not given)", "values": [{"measurement": "cytotoxicity at 10 µM", "result": 2.23, "unit": "%"}]}
{"smiles": "Cn1cc(Cl)c(CN2CCn3nc(C(=O)Nc4ccccc4)cc3C2)n1", "values": [{"measurement": "cytotoxicity at 10 µM", "result": -2.8, "unit": "%"}]}
{"smiles": "O=C(NCC1=CCCCC1)C(c1cccnc1)N1CCOCC1", "note": "(stereo not given)", "values": [{"measurement": "cytotoxicity at 10 µM", "result": -8.4, "unit": "%"}]}
{"smiles": "CC(C)N1CCC(CC(=O)NCCc2cc(O)ncn2)CC1", "values": [{"measurement": "cytotoxicity at 10 µM", "result": 6.36, "unit": "%"}]}
{"smiles": "CCc1c(C)nn(C)c1NC(=O)N1CCCOC(Cn2cccn2)C1", "note": "(stereo not given)", "values": [{"measurement": "cytotoxicity at 10 µM", "result": -8.14, "unit": "%"}]}
{"smiles": "O=C(NCCCNc1ccc(C(F)(F)F)cn1)c1ccccc1", "values": [{"measurement": "cytotoxicity at 10 µM", "result": -6.07, "unit": "%"}]}
{"smiles": "CC(=O)N1CCCCCC1C1CCN(c2ncccc2C#N)CC1", "note": "(stereo not given)", "values": [{"measurement": "cytotoxicity at 10 µM", "result": -7.13, "unit": "%"}]}
{"smiles": "Cc1nn(C)c(C)c1CC(=O)N1CCCN(c2cccnn2)CC1", "values": [{"measurement": "cytotoxicity at 10 µM", "result": -2.1, "unit": "%"}]}
{"smiles": "CCn1c(C(=O)N2CCN(C(=O)NC(C)C)CC2)cc2ccccc21", "values": [{"measurement": "cytotoxicity at 10 µM", "result": -1.94, "unit": "%"}]}
{"smiles": "Cc1ccc(-c2nc(CNCCn3cccn3)cs2)o1", "values": [{"measurement": "cytotoxicity at 10 µM", "result": -5.9, "unit": "%"}]}
{"smiles": "N#CC1(C(=O)N2CCN(Cc3ccon3)CC2)CCC1", "values": [{"measurement": "cytotoxicity at 10 µM", "result": -5.97, "unit": "%"}]}
{"smiles": "COc1ccc(C2=CCN(C(=O)CN(C)CC(N)=O)CC2)cc1", "values": [{"measurement": "cytotoxicity at 10 µM", "result": -9.19, "unit": "%"}]}
{"smiles": "Cc1ccc(CNC(=O)CCSCc2csc(C)n2)cn1", "values": [{"measurement": "cytotoxicity at 10 µM", "result": -10, "unit": "%"}]}
{"smiles": "COc1cc(CN(C)[C@@H]2COC[C@H]2c2ccc(F)cc2)cc(OC)c1", "values": [{"measurement": "cytotoxicity at 10 µM", "result": 7.67, "unit": "%"}]}
{"smiles": "COc1cc(CNCc2ccco2)ccc1OCCO", "values": [{"measurement": "cytotoxicity at 10 µM", "result": 3.35, "unit": "%"}]}
{"smiles": "c1coc(CN2CCc3nnc(COc4cncnc4)n3CC2)c1", "values": [{"measurement": "cytotoxicity at 10 µM", "result": 4.15, "unit": "%"}]}
{"smiles": "NCC(=O)N1CCCC1c1n[nH]cc1-c1ccccc1F", "note": "(stereo not given)", "values": [{"measurement": "cytotoxicity at 10 µM", "result": 2.37, "unit": "%"}]}
{"smiles": "COCCNC(=O)[C@H]1C[C@@H]2CCN(c3ccccc3)C[C@H]2O1", "values": [{"measurement": "cytotoxicity at 10 µM", "result": 2.78, "unit": "%"}]}
{"smiles": "c1cnc(NCc2nnn3c2CN(CC2CC2)CCC3)nc1", "values": [{"measurement": "cytotoxicity at 10 µM", "result": -0.536, "unit": "%"}]}
{"smiles": "CCc1nc(CNC(C)c2cccc(N3CCCC3=O)c2)cs1", "note": "(stereo not given)", "values": [{"measurement": "cytotoxicity at 10 µM", "result": 7.28, "unit": "%"}]}
{"smiles": "CS(=O)(=O)N1CCO[C@@H]2CN(Cc3ccc(F)cc3)CC[C@@H]2C1", "values": [{"measurement": "cytotoxicity at 10 µM", "result": 6.86, "unit": "%"}]}
{"smiles": "CC(C)c1nc(-c2cc(C(=O)N3CCN(C)CC3)c3ccccn23)cs1", "values": [{"measurement": "cytotoxicity at 10 µM", "result": 5.77, "unit": "%"}]}
{"smiles": "CO[C@H]1CCN(S(=O)(=O)c2cn(C)cn2)[C@H]1Cc1cnn(C)c1", "values": [{"measurement": "cytotoxicity at 10 µM", "result": 2.63, "unit": "%"}]}
{"smiles": "Cc1nc(CN2CC[C@@H](OCC3CC3)[C@@H]2Cc2cccnc2)cs1", "values": [{"measurement": "cytotoxicity at 10 µM", "result": -4.38, "unit": "%"}]}
{"smiles": "Cc1ccc2c(c1)C1(CCN(C(=O)C3CC3)CC1)CC2N1CCOCC1", "note": "(stereo not given)", "values": [{"measurement": "cytotoxicity at 10 µM", "result": -128, "unit": "%"}]}
{"smiles": "COc1ccc(F)cc1C(=O)N1C[C@@H]2CC[C@H]1CN(c1ncccn1)C2", "values": [{"measurement": "cytotoxicity at 10 µM", "result": 4.24, "unit": "%"}]}
{"smiles": "Cc1nc[nH]c1CN1C[C@H]2CC[C@@H](C1)N(C(=O)c1cnn(C)c1)C2", "values": [{"measurement": "cytotoxicity at 10 µM", "result": 2.42, "unit": "%"}]}
